Test results reported in ChEMBL document CHEMBL1275559, “Complex ciprofloxacin resistome revealed by screening a Pseudomonas aeruginosa mutant library for altered susceptibility” (2008).
Active and inactive are the calls of the source.

Legend:
Pseudomonas aeruginosa [1] = assay: Upregulation of putative phage tail protein in Pseudomonas aeruginosa PA0619 at MIC; assay type: functional, organism-based
Pseudomonas aeruginosa [2] = assay: Upregulation of putative tail fiber protein in Pseudomonas aeruginosa PA0620 at 0.3 times MIC; assay type: functional, organism-based
Pseudomonas aeruginosa [3] = assay: Upregulation of putative tail fiber protein in Pseudomonas aeruginosa PA0620 at MIC; assay type: functional, organism-based
Pseudomonas aeruginosa [4] = assay: Upregulation of putative phage tail tube protein in Pseudomonas aeruginosa PA0623 at 0.3 times MIC; assay type: functional, organism-based
Pseudomonas aeruginosa [5] = assay: Upregulation of putative tail fiber assembly protein in Pseudomonas aeruginosa PA0621 at 0.3 times MIC; assay type: functional, organism-based
Pseudomonas aeruginosa [6] = assay: Upregulation of putative tail fiber assembly protein in Pseudomonas aeruginosa PA0621 at MIC; assay type: functional, organism-based
Pseudomonas aeruginosa [7] = assay: Upregulation of putative phage tail sheath protein in Pseudomonas aeruginosa PA0622 at 0.3 times MIC after 48 hrs; assay type: functional, organism-based
Pseudomonas aeruginosa [8] = assay: Upregulation of putative phage tail sheath protein in Pseudomonas aeruginosa PA0622 at MIC after 48 hrs; assay type: functional, organism-based
Pseudomonas aeruginosa [9] = assay: Upregulation of putative phage tail tube protein in Pseudomonas aeruginosa PA0623 at MIC; assay type: functional, organism-based
Pseudomonas aeruginosa [10] = assay: Upregulation of conserved hypothetical protein in Pseudomonas aeruginosa PA0624 at 0.3 times MIC; assay type: functional, organism-based
In short: (§1)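 P. aeruginosa cells were treated with ciprofloxacin at 0.3× MIC or 1× MIC. Gene expression trend was scored relative to untreated cells.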

Pseudomonas aeruginosa [11] = assay: Upregulation of putative tail formation protein in Pseudomonas aeruginosa PA0626 at 0.3 times MIC; assay type: functional, organism-based
Pseudomonas aeruginosa [12] = assay: Upregulation of hypothetical protein in Pseudomonas aeruginosa PA0630 at 0.3 times MIC; assay type: functional, organism-based; in short: as §1
Pseudomonas aeruginosa [13] = assay: Upregulation of hypothetical protein in Pseudomonas aeruginosa PA0630 at MIC; assay type: functional, organism-based; in short: as §1
Pseudomonas aeruginosa [14] = assay: Upregulation of putative major tail protein V in Pseudomonas aeruginosa PA0633 at MIC; assay type: functional, organism-based; in short: as §1
Pseudomonas aeruginosa [15] = assay: Upregulation of hypothetical protein in Pseudomonas aeruginosa PA0634 at 0.3 times MIC; assay type: functional, organism-based; in short: as §1
Pseudomonas aeruginosa [16] = assay: Upregulation of hypothetical protein in Pseudomonas aeruginosa PA0634 at MIC; assay type: functional, organism-based; in short: as §1
Pseudomonas aeruginosa [17] = assay: Upregulation of putative phage tail assembly protein in Pseudomonas aeruginosa PA0640 at 0.3 times MIC; assay type: functional, organism-based; in short: as §1
Pseudomonas aeruginosa [18] = assay: Upregulation of putative phage tail assembly protein in Pseudomonas aeruginosa PA0640 at MIC; assay type: functional, organism-based; in short: as §1
Pseudomonas aeruginosa [19] = assay: Upregulation of putative phage-related protein, tail component in Pseudomonas aeruginosa PA0641 at 0.3 times MIC; assay type: functional, organism-based
Pseudomonas aeruginosa [20] = assay: Upregulation of putative phage-related protein, tail component in Pseudomonas aeruginosa PA0641 at MIC; assay type: functional, organism-based
Pseudomonas aeruginosa [21] = assay: Upregulation of conserved hypothetical protein in Pseudomonas aeruginosa PA0647 at 0.3 times MIC; assay type: functional, organism-based; in short: as §1
Pseudomonas aeruginosa [22] = assay: Upregulation of conserved hypothetical protein in Pseudomonas aeruginosa PA0647 at MIC; assay type: functional, organism-based; in short: as §1
Pseudomonas aeruginosa [23] = assay: Upregulation of hypothetical protein in Pseudomonas aeruginosa PA0736-PA0737 at 0.3 times MIC; assay type: functional, organism-based; in short: as §1
Pseudomonas aeruginosa [24] = assay: Upregulation of hypothetical protein in Pseudomonas aeruginosa PA0736-PA0737 at MIC; assay type: functional, organism-based; in short: as §1
Pseudomonas aeruginosa [25] = assay: Upregulation of conserved hypothetical protein in Pseudomonas aeruginosa PA1433 at MIC after 48 hrs; assay type: functional, organism-based
Pseudomonas aeruginosa [26] = assay: Upregulation of putative permease of ABC transporter in Pseudomonas aeruginosa PA2060 at 0.3 times MIC after 48 hrs; assay type: functional, organism-based
Pseudomonas aeruginosa [27] = assay: Downregulation of hypothetical protein in Pseudomonas aeruginosa PA3276 at 0.3 times MIC after 48 hrs; assay type: functional, organism-based
Pseudomonas aeruginosa [28] = assay: Upregulation of conserved hypothetical protein in Pseudomonas aeruginosa PA3784 at MIC after 48 hrs; assay type: functional, organism-based
Pseudomonas aeruginosa [29] = assay: Upregulation of possible nuclease or phosphatase in Pseudomonas aeruginosa PA3958 at 0.3 times MIC after 48 hrs; assay type: functional, organism-based
Pseudomonas aeruginosa [30] = assay: Upregulation of possible nuclease or phosphatase in Pseudomonas aeruginosa PA3958 at MIC after 48 hrs; assay type: functional, organism-based
Pseudomonas aeruginosa [31] = assay: Upregulation of hypothetical protein in Pseudomonas aeruginosa PA0338 at MIC; assay type: functional, organism-based; in short: as §1
Pseudomonas aeruginosa [32] = assay: Upregulation of putative tail length determination protein in Pseudomonas aeruginosa PA0636 at 0.3 times MIC; assay type: functional, organism-based
Pseudomonas aeruginosa [33] = assay: Upregulation of putative tail length determination protein in Pseudomonas aeruginosa PA0636 at MIC; assay type: functional, organism-based
Pseudomonas aeruginosa [34] = assay: Upregulation of putative minor tail protein L in Pseudomonas aeruginosa PA0638 at MIC; assay type: functional, organism-based; in short: as §1
Pseudomonas aeruginosa [35] = assay: Upregulation of putative major tail protein V in Pseudomonas aeruginosa PA0633 at 0.3 times MIC; assay type: functional, organism-based; in short: as §1
Pseudomonas aeruginosa [36] = assay: Upregulation of putative tail formation protein in Pseudomonas aeruginosa PA0626 at MIC; assay type: functional, organism-based
Pseudomonas aeruginosa [37] = assay: Upregulation of conserved hypothetical protein in Pseudomonas aeruginosa PA0624 at MIC; assay type: functional, organism-based; in short: as §1
Pseudomonas aeruginosa [38] = assay: Upregulation of conserved hypothetical protein in Pseudomonas aeruginosa PA0613 at MIC after 48 hrs; assay type: functional, organism-based
Pseudomonas aeruginosa [39] = assay: Upregulation of ygdP gene in Pseudomonas aeruginosa PA0336 at 0.3 times MIC relative to untreated control; assay type: functional, organism-based
Pseudomonas aeruginosa [40] = assay: Upregulation of ygdP gene in Pseudomonas aeruginosa PA0336 at 1 times MIC relative to untreated control; assay type: functional, organism-based
Pseudomonas aeruginosa [41] = assay: Upregulation of mexB gene in Pseudomonas aeruginosa PA0426 at 0.3 times MIC relative to untreated control; assay type: functional, organism-based; in short: as §1
Pseudomonas aeruginosa [42] = assay: Upregulation of oprM gene in Pseudomonas aeruginosa PA0427 at 1 times MIC relative to untreated control; assay type: functional, organism-based; in short: as §1
Pseudomonas aeruginosa [43] = assay: Downregulation of oprF gene in Pseudomonas aeruginosa PA1777 at 1 times MIC relative to untreated control; assay type: functional, organism-based; in short: as §1
Pseudomonas aeruginosa [44] = assay: Downregulation of tig gene in Pseudomonas aeruginosa PA1800 at 1 times MIC relative to untreated control; assay type: functional, organism-based; in short: as §1
Pseudomonas aeruginosa [45] = assay: Downregulation of betT1 gene in Pseudomonas aeruginosa PA5375 at 0.3 times MIC relative to untreated control; assay type: functional, organism-based; in short: as §1
Pseudomonas aeruginosa [46] = assay: Upregulation of nuoN gene in Pseudomonas aeruginosa PA2649 at 0.3 times MIC; assay type: functional, organism-based; in short: as §1
Pseudomonas aeruginosa [47] = assay: Upregulation of hitB gene in Pseudomonas aeruginosa PA4688 at 0.3 times MIC; assay type: functional, organism-based; in short: as §1
Pseudomonas aeruginosa [48] = assay: Upregulation of hitB gene in Pseudomonas aeruginosa PA4688 at MIC; assay type: functional, organism-based; in short: as §1
Pseudomonas aeruginosa [49] = assay: Upregulation of mutL gene in Pseudomonas aeruginosa PA4946 at MIC; assay type: functional, organism-based; in short: as §1
Pseudomonas aeruginosa [50] = assay: Downregulation of nuoG gene in Pseudomonas aeruginosa PA2642 at MIC; assay type: functional, organism-based; in short: as §1
Pseudomonas aeruginosa [51] = assay: Downregulation of adhA gene in Pseudomonas aeruginosa PA5427 at MIC; assay type: functional, organism-based; in short: as §1
Pseudomonas aeruginosa [52] = assay: Upregulation of atpB gene in Pseudomonas aeruginosa PA5560 at MIC; assay type: functional, organism-based; in short: as §1
Pseudomonas aeruginosa [53] = assay: Upregulation of gidA gene in Pseudomonas aeruginosa PA5565 at MIC; assay type: functional, organism-based; in short: as §1
Pseudomonas aeruginosa [54] = assay: Upregulation of hypothetical protein in Pseudomonas aeruginosa PA0338 at 0.3 times MIC; assay type: functional, organism-based; in short: as §1
Pseudomonas aeruginosa [55] = assay: Upregulation of putative sensor/response regulator hybrid in Pseudomonas aeruginosa PA1611 at 0.3 times MIC; assay type: functional, organism-based
Pseudomonas aeruginosa [56] = assay: Upregulation of hypothetical protein in Pseudomonas aeruginosa PA4459 at MIC; assay type: functional, organism-based; in short: as §1
Pseudomonas aeruginosa [57] = assay: Upregulation of hypothetical protein in Pseudomonas aeruginosa PA4685 at 0.3 times MIC; assay type: functional, organism-based; in short: as §1
Pseudomonas aeruginosa [58] = assay: Upregulation of conserved hypothetical protein in Pseudomonas aeruginosa PA0613 at 0.3 times MIC after 48 hrs; assay type: functional, organism-based
Pseudomonas aeruginosa [59] = assay: Upregulation of conserved hypothetical protein in Pseudomonas aeruginosa PA0615 at 0.3 times MIC; assay type: functional, organism-based; in short: as §1
Pseudomonas aeruginosa [60] = assay: Upregulation of hypothetical protein in Pseudomonas aeruginosa PA0616 at 0.3 times MIC; assay type: functional, organism-based; in short: as §1
Pseudomonas aeruginosa [61] = assay: Upregulation of conserved hypothetical protein in Pseudomonas aeruginosa PA0615 at MIC; assay type: functional, organism-based; in short: as §1
Pseudomonas aeruginosa [62] = assay: Upregulation of hypothetical protein in Pseudomonas aeruginosa PA0616 at MIC; assay type: functional, organism-based; in short: as §1
Pseudomonas aeruginosa [63] = assay: Upregulation of putative base plate assembly protein W in Pseudomonas aeruginosa PA0617 at 0.3 times MIC; assay type: functional, organism-based; in short: as §1
Pseudomonas aeruginosa [64] = assay: Upregulation of putative base plate assembly protein W in Pseudomonas aeruginosa PA0617 at MIC; assay type: functional, organism-based; in short: as §1
Pseudomonas aeruginosa [65] = assay: Upregulation of putative phage base plate assembly protein in Pseudomonas aeruginosa PA0618 at 0.3 times MIC; assay type: functional, organism-based; in short: as §1
Pseudomonas aeruginosa [66] = assay: Upregulation of putative phage base plate assembly protein in Pseudomonas aeruginosa PA0618 at MIC; assay type: functional, organism-based; in short: as §1
Pseudomonas aeruginosa [67] = assay: Upregulation of putative phage tail protein in Pseudomonas aeruginosa PA0619 at 0.3 times MIC; assay type: functional, organism-based; in short: as §1
Pseudomonas aeruginosa [68] = assay: Downregulation of betT1 gene in Pseudomonas aeruginosa PA5375 at 0.3 times MIC relative to untreated control

Measured: Activity

O=C(O)c1cn(C2CC2)c2cc(N3CCNCC3)c(F)cc2c1=O
active: all assays above
